The list is not random: actives were taken first. Their share in the collection is about 4.7%.
FXN GAA850 act: increases GAA850 frataxin promoter reporter activity; HEK293 lucGAA850 FXN promoter luciferase reporter, 24 h; percent of 10 µM SAHA response; actives 0.56% (n = 360,000); AID 540364; activation, % at 6 µM;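 active means activation above the average of all compounds screened plus 3 SD, cutoff fixed separately per campaign, cut at about 7.5% in these data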
MC4R barr agon: agonists of human melanocortin 4 receptor (MC4R) beta-arrestin; actives 0.98% (n = 360,000); U2OS MC4R beta-arrestin complementation, luminescence; percent of melanotan II response, DMSO zero; activation, % at 8.9 µM;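 active means activation above a per-plate cutoff, the mean activation of sample wells on that plate plus 3 SD, cut at about 8% in these data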
HTR2A ag: activates the mouse 5-HT2A serotonin receptor | P35363 | CHO-K1 mHTR2A beta-arrestin complementation, luminescence; percent of 30 µM serotonin response | activation, % at 7.6 µM | actives 0.66% (n = 360,000) | AID 624169;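 active means activation above a run cutoff, the mean activation of all tested compounds plus 3 SD, cut at about 14% in these data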
Target sequence (P35363 whole entry, looked up): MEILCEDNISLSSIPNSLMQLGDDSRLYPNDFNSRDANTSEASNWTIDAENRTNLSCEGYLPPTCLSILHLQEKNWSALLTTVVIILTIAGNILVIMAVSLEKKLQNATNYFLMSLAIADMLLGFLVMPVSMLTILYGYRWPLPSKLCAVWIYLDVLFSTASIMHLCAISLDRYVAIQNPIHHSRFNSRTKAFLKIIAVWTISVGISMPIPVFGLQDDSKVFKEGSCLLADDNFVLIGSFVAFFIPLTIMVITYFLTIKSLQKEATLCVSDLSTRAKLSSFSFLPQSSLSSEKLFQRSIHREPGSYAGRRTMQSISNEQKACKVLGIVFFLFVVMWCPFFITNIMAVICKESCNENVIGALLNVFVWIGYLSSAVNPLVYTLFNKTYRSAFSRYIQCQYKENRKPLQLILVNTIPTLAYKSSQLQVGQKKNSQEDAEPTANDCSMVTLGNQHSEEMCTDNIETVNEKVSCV
MC4R antagonist: blocks human MC4R cAMP signaling. P32245. actives 0.48% (n = 360,000). MC4R-expressing cells, MTII-stimulated cAMP, LANCE TR-FRET. inhibition, % at 6.5 µM. AID 540295;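 active means inhibition above its plate's cutoff, the mean of tested wells on that plate plus 3 SD, cut at about 29% in these data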
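Test system: U2OS cells stably expressing human melanocortin 4 receptor (MC4R); also added: Melanotan II challenge; compound: 6.5 µM single dose; timing: 30-min compound preincubation, 1-h Melanotan II challenge, 1-h detection, room temperature; signal: Eu-cAMP/anti-cAMP TR-FRET, emission 671 nm; repeats: one well per compound, no replicates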
AHR act: activates the human aryl hydrocarbon receptor. P35869. AHR-responsive luciferase reporter cells, luminescence. activation, % at 5 µM. actives 2.5% (n = 320,000). AID 2796; in the data active means activation above about 47%
MOR ag counter: counter-screen for mouse HTR2A agonists: human mu opioid receptor agonists; shares compounds with HTR2A ag; U2OS OPRM1 beta-arrestin PathHunter, luminescence; DMSO 0%, DAMGO 9.3 µM 100%; activation, % at 9.3 µM; actives 5.3% (n = 2,300); AID 624380;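 active means mean activation above the mean of DMSO-only wells plus 3 SD, cut at about 0.5% in these data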
HTR2A ag conf: mouse HTR2A agonism confirmed; shares compounds with HTR2A ag; CHO-K1 PathHunter beta-arrestin recruitment, luminescence; DMSO 0%, 30 µM serotonin 100%; activation, % at 7.6 µM; actives 19% (n = 2,300); AID 624381;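 active means mean activation across triplicates above the hit threshold derived in the original primary screen, cut at about 15% in these data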
A number is an active result; - = inactive; . = no result shown.

SMILES	FXN GAA850 act	MC4R barr agon	HTR2A ag	MC4R antagonist	AHR act	MOR ag counter	HTR2A ag conf
CCOC(=O)[C@]12CCC=C1N(CCC1=CCCCC1)C(=O)[C@H](CC(=O)N1CCN(C(=O)c3ccco3)CC1)C2	.	.	-	.	.	.	.
C=CCN1CCc2nc(N)sc2CC1	-	-	50.0	-	.	-	151.1
CC1Oc2cc3oc4c(O)c(O)ccc4c(=O)c3c(O)c2C1(C)C (stereo not drawn)	-	-	-	-	-	.	.
O=c1[nH]c(C2CCN(S(=O)(=O)c3ccc(F)cc3)CC2)nc2c1nnn2Cc1ccc2c(c1)OCCO2	-	-	15	-	-	-	-
C[C@H](CO)N1C[C@H](C)[C@@H](CN(C)C(=O)Nc2ccc3c(c2)OCO3)Oc2ccc(NS(=O)(=O)c3ccc(F)cc3)cc2C1=O	-	-	-	-	-	.	.
Cc1nn(-c2ccccc2)c(N2CCCC2)c1/C=N/NC(=O)c1cc(-c2ccccn2)nc2ccccc12	-	-	15	-	-	-	-
COC(=O)CC(NS(=O)(=O)c1cccs1)c1ccccc1Cl (stereo not drawn)	-	-	19	-	-	-	-
Cc1cccc(C)c1NC(=O)CN(C)C(=O)c1ccccc1OCc1ccc(F)cc1	-	-	-	-	-	.	.
Cc1ccc(C)c(C(=O)CCC(=O)Nc2cccnc2)c1	-	-	15.1	-	-	-	-
Cn1c(SCc2cccc(F)c2)nnc1-c1ccncc1	-	-	-	-	-	.	.
C=CCn1c(SCc2ccccc2)nc2scc(-c3ccc(C)o3)c2c1=O	-	-	-	-	-	.	.
CCN(CC)C(=O)c1c(NC(=O)c2ccccc2)sc(C)c1C	-	-	-	-	-	.	.
O=C(COc1ccccc1Cl)N(Cc1cccs1)C1CCS(=O)(=O)C1 (stereo not drawn)	-	-	20	-	-	-	-
O=C(O)c1ccc(/C=N/Nc2ccc(C(F)(F)F)cn2)cc1	-	-	18	-	.	-	-
Cc1cc2c(=Cc3ccc(N(C)C)cc3)c3ccccc3n2[n+]1C	-	-	-	-	.	.	.
Cc1ccc2c(c1)C(=NC1CCCCC1)c1cc3ccccc3nc1-2	-	-	-	-	-	.	.
OCC1(Cc2cccc(C(F)(F)F)c2)CCN(Cc2cc3ccccc3o2)CC1	-	9.2	24.3	-	-	-	64.0
CCc1cc2c(N3CCN(C(=O)c4ccco4)CC3)ncnc2s1	-	-	-	-	-	.	.
COc1ccc(CCN(C)C(=O)c2ccc(S(=O)(=O)Nc3ccccc3C)cc2)cc1OC	.	.	.	.	-	.	.
CC(C)c1[nH]nc2c1C1(CCN(Cc3ccccc3)CC1)C(C#N)=C(N)O2	-	-	30.7	-	-	-	-
CCOc1ccccc1CNn1cnnc1SCC(=O)NC(C)(C)C	-	-	-	-	.	.	.
CC(C)(C)c1ccc(Nc2n[nH]c3ccccc23)cc1	.	.	-	.	.	.	.
CCOc1ccc(/C=C/C(=O)OCC(=O)NCCc2ccc(OCC)c(OCC)c2)cc1OC	-	-	-	-	-	.	.
COc1ccc(C(N)c2csc(Nc3nncc4ccccc34)n2)cc1 (stereo not drawn)	-	-	-	-	.	.	.
CC(/C=N/n1c(-c2ccccc2)n[nH]c1=S)=C\c1ccco1	-	-	22	-	-	-	-
SMILES	FXN GAA850 act	MC4R barr agon	HTR2A ag	MC4R antagonist	AHR act	MOR ag counter	HTR2A ag conf
Cc1cc(C)cc(N(CC(=O)NCc2ccco2)S(=O)(=O)c2ccccc2)c1	-	-	15.2	-	-	-	-
C=CCn1c(SCC(=O)NCC2CCCO2)nc2sc(CC)cc2c1=O (stereo not drawn)	-	-	16.6	-	-	-	-
Cc1nnsc1C(=O)NC1CCCc2c1cnn2-c1ccc(C(C)(C)C)cc1 (stereo not drawn)	-	-	14	-	-	-	-
C=C(C)COc1ccc(-c2nc(N)nc(C)c2-c2ccc(OC)cc2)c(O)c1	-	-	18.1	-	-	-	-
Cc1cc(=O)[nH]c(SCC(=O)Nc2ccc(F)c([N+](=O)[O-])c2)n1	-	-	28.4	-	-	-	-
O=C(NC1CCCCC1)C(c1ccc(F)cc1)N(CCCN1CCOCC1)C(=O)c1ccc(CN2CCOCC2)o1 (stereo not drawn)	-	-	-	-	-	.	.
CCC(C)(C)n1nnnc1C(c1ccc(O)c(OC)c1)N1CCN(c2nc3ccccc3s2)CC1 (stereo not drawn)	-	-	24	-	-	-	-
Cc1cc(OCC(=O)Nc2ccncc2)ccc1Cl	-	-	-	-	-	.	.
CCC1(CC)Cc2ccccc2-c2[nH]c(=S)[nH]c(=O)c21	-	-	-	-	-	.	.
COc1ccc(C2CC(c3c(O)cc(C)oc3=O)=NCCS2)c(OC)c1 (stereo not drawn)	-	-	-	-	-	.	.
C[C@H](CO)N1C[C@H](C)[C@H](CN(C)Cc2ccc(-c3ccccc3)cc2)Oc2ccc(NS(=O)(=O)c3ccccc3)cc2CC1=O	-	-	16	-	-	-	28
CCCCOCCCNC(=O)C[C@@H]1C[C@@]2(C(=O)OC)CC(C)(C)CC=C2N(Cc2cccc3ccccc23)C1=O	.	.	-	.	.	.	.
Cc1cccc(C)c1OCC(=O)Nc1cccc(-c2nnc(-c3ccccc3)o2)c1	-	-	-	-	-	.	.
COC(=O)C1CCN(CCCOc2ccc(CN3CCN(c4ccc([N+](=O)[O-])cc4)CC3)cc2)CC1	-	-	25	-	-	-	75
Cn1ncc2c(Nc3ccc(O)cc3)nc(Cl)nc21	-	-	17.8	-	-	-	-
Cn1nnnc1SCC(=O)N1c2ccccc2Sc2ccccc21	-	-	38.5	-	-	-	-
O=C(c1cn(-c2ccccc2)nc1-c1cccc(Br)c1)N1CCOCC1	-	-	-	-	-	.	.
CCOC(=O)C1(C)CCCN1C(=O)c1ccccc1OC (stereo not drawn)	-	-	15	-	.	-	-
Cc1onc(-c2ccccc2)c1C(=O)Nc1cccc(S(=O)(=O)N2CCCCC2)c1	-	-	-	-	-	.	.
CC1=CC(=C2C(=O)c3ccccc3C2=O)C=C(C)O1	-	-	-	-	-	.	.
Cn1nnnc1SCC(=O)Nc1cc(S(=O)(=O)N2CCCCC2)ccc1Cl	-	-	-	-	-	.	.
CC(C)(C)SC(=O)CC1NS(=O)(=O)OC2CCCCC12 (stereo not drawn)	-	-	23.2	-	-	-	-
O=C(CSc1ccc2nnc(-c3ccncc3)n2n1)Nc1ccc2c(c1)OCO2	-	-	35.3	-	-	-	-
CCCCNC(=O)N(O)C1N(/N=C/c2ccco2)C(=S)SC1(C)C (stereo not drawn)	-	-	-	-	-	.	.
Cc1ccc(C(=O)NCc2ccco2)cc1[N+](=O)[O-]	-	-	-	-	-	.	.
CCc1nc2c(OCC(=O)C(C)(C)C)cccn2c1N(C)C(=O)CC(C)C	-	-	16	-	.	-	-
CC(OC(=O)CCNS(=O)(=O)c1ccc(Cl)cc1)C(=O)N(C)Cc1ccccc1 (stereo not drawn)	-	-	-	-	.	.	.

From PubChem
